Source: ChEMBL document CHEMBL1121421, “2,4-Diamino-5-benzylpyrimidines and analogues as antibacterial agents. 2. C-Alkylation of pyrimidines with Mannich bases and application to the synthesis of trimethoprim and analogues” (J Med Chem, 1980)
≈ marks a conversion by molar mass, not a printed value.

How the values were obtained:
[1] = target: Bifunctional dihydrofolate reductase-thymidylate synthase (Plasmodium berghei str. ANKA, UniProt Q27713); assay: Inhibitory activity against Dihydrofolate reductase enzyme purified from Plasmodium berghei.; conditions: read-out: I50
Chain of Bifunctional dihydrofolate reductase-thymidylate synthase (Q27713 whole entry): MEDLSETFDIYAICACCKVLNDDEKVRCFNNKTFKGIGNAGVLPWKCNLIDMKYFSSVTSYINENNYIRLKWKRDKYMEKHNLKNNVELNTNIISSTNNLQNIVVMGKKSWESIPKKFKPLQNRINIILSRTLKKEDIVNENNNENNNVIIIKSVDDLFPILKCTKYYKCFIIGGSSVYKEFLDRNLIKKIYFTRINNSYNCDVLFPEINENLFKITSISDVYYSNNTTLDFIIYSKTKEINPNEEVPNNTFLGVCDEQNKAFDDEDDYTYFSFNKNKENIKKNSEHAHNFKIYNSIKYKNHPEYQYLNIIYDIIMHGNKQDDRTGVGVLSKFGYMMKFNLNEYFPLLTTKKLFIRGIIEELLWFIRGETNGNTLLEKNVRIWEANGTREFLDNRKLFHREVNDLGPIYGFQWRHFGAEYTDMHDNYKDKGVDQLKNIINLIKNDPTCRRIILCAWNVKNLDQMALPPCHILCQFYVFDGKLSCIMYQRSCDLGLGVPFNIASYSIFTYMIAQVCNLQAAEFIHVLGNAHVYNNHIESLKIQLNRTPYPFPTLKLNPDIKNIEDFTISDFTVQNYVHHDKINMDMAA

Dihydrofolate reductase = target: T1, Dihydrofolate reductase (Rattus norvegicus, UniProt Q920D2); assay: (§1) Inhibitory activity against Dihydrofolate reductase enzyme purified from rat liver.; conditions: read-out: I50
T1 sequence (Q920D2 whole entry): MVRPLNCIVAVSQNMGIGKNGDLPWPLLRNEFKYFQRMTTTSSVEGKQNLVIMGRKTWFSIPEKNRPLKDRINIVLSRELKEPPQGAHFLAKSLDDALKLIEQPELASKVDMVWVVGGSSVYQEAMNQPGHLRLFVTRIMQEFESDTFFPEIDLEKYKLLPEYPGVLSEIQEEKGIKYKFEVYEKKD

Escherichia coli = assay: Antibacterial activity against Escherichia coli CN314.; format: functional
Proteus vulgaris = assay: Antibacterial activity against Proteus vulgaris CN 329.; format: functional
Staphylococcus aureus = assay: Antibacterial activity against Staphylococcus aureus CN491.; format: functional
Salmonella = assay: Antibacterial activity against typhi CN512.; format: functional, salmonella typhosa
Streptococcus pyogenes = assay: Antibacterial activity against Streptococcus pyogenes CN10; format: functional
Shigella dysenteriae = assay: Antibacterial activity against of against Shig dysentariae CN 1523.; format: functional
Serratia marcescens = assay: Antibacterial activity against of against Serr. marcescens CN 398.; format: functional
Klebsiella pneumoniae = assay: Antibacterial activity against Klebsiella pneumoniae CN 3632.; format: functional
[2] = target: T2, Dihydrofolate reductase (Rattus norvegicus) (UniProt Q920D2); assay: as §1; parameters: scale not given: the % may be the effect or the level left
T2 sequence (whole entry): T1 sequence (Q920D2 whole entry)
Summary of the method: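 Partially purified rat liver dihydrofolate reductase in phosphate buffer. Compound was preincubated with enzyme and buffer for 5 min at 37 °C. NADPH was then added, followed by FH₂ to start the reaction. IC₅₀ (50% drop in reaction rate) was taken from titrations over three to six compound concentrations. Otherwise the value is the percent inhibition at the highest concentration tested.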

| Compound | IC50 [1] | IC50 (Dihydrofolate reductase) | MIC (Escherichia coli) | MIC (Proteus vulgaris) | MIC (Staphylococcus aureus) | MIC (Salmonella) | MIC (Streptococcus pyogenes) | MIC (Shigella dysenteriae) | MIC (Serratia marcescens) | MIC (Klebsiella pneumoniae) | Activity [2] |
| --- | --- | --- | --- | --- | --- | --- | --- | --- | --- | --- | --- |
| COc1cc(Cc2cnc(N)nc2N)cc(OC)c1O [4-HYDROXYTRIMETHOPRIM] | 0.3 µM | 92 µM | 0.125 mg/L (≈ 0.452 µM) | 2 mg/L (≈ 7.24 µM) | 0.5 mg/L (≈ 1.81 µM) | 0.03 mg/L (≈ 0.109 µM) | 0.5 mg/L (≈ 1.81 µM) |  |  |  |  |
| COc1cc(Cc2cnc(N)nc2N)cc(OC)c1OC [TRIMETHOPRIM] |  |  | 0.3 mg/L (≈ 1.03 µM) | 1 mg/L (≈ 3.44 µM) | 1 mg/L (≈ 3.44 µM) | 0.3 mg/L (≈ 1.03 µM) | 0.3 mg/L (≈ 1.03 µM) | 0.1 mg/L (≈ 0.344 µM) | 3 mg/L (≈ 10.3 µM) | 0.3 mg/L (≈ 1.03 µM) |  |
| COc1cc(Cc2c(C)nc(N)nc2N)cc(OC)c1OC |  |  | 30 mg/L (≈ 98.6 µM) | > 100 mg/L | 30 mg/L (≈ 98.6 µM) | 30 mg/L (≈ 98.6 µM) | 30 mg/L (≈ 98.6 µM) | 30 mg/L (≈ 98.6 µM) | > 100 mg/L | > 100 mg/L |  |
| COc1cc(Cc2c(N)nc(N)nc2O)cc(OC)c1O |  |  | > 100 mg/L | > 100 mg/L | > 100 mg/L | > 100 mg/L | > 100 mg/L | > 100 mg/L | > 100 mg/L | > 100 mg/L |  |
| COc1cc(Cc2c[n+](C)c(N)nc2N)cc(OC)c1OC.[I-] |  |  | 50 mg/L | > 100 mg/L | 50 mg/L | 25 mg/L | 50 mg/L | 25 mg/L |  | > 100 mg/L | 41% |
